Test results: ChEMBL document CHEMBL1141552, “Synthesis and antitubercular activity of 7-(R)- and 7-(S)-methyl-2-nitro-6-(S)-(4-(trifluoromethoxy)benzyloxy)-6,7-dihydro-5H-imidazo[2,1-b][1,3]oxazines, analogues of PA-824” (Bioorg Med Chem Lett, 2008)
In brackets after ≈: the same amount, converted by molar mass.

Columns and labels:
[1] = Aqueous solubility of the compound; format: physicochemical
Summary of the method: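 Excess solid (3–5 mg) shaken in 0.5 mL water for 3 days, then centrifuged at 10,000g for 5 min. Supernatant diluted in water and analysed by LC/MS with UV peak area at 310 nm. Concentration read from a previously determined calibration curve, corrected for dilution.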

[2] = system: Mycobacterium tuberculosis; assay: Antitubercular activity against Mycobacterium tuberculosis H37Rv under aerobic conditions; format: functional
Summary of the method: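 Broth dilution MIC99 against Mtb H37Rv (ATCC 27294) and its H37Rv mutants under aerobic conditions. Compound stocks were made in DMSO at 20 mM.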

[3] = system: Mycobacterium tuberculosis; assay: Antitubercular activity against Mycobacterium tuberculosis H37Rv by oxygen depletion assay; format: functional
Summary of the method: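 Early-log Mtb cultures in Dubos broth were diluted 100-fold and sealed at a 0.5 head-space ratio, then stirred for 20 days to reach NRP-2. The cells were handled anaerobically and exposed to 1.95–500 μM drug in two-fold dilutions for 7 days at 37°C. After three washes, the cells were spotted on 7H11 agar for 3 weeks. MAC was taken as the concentration giving 90% reduction in visible growth.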

C[C@H]1Oc2nc([N+](=O)[O-])cn2C[C@@H]1OCc1ccc(OC(F)(F)F)cc1
solubility [1]: 10.3 µg/mL (≈ 27.6 µM)
MIC [2]: 0.2 µM (≈ 0.0747 µg/mL)
MAC [3]: 8 µM

O=[N+]([O-])c1cn2c(n1)OC[C@@H](OCc1ccc(OC(F)(F)F)cc1)C2 [PRETOMANID]
solubility [1]: 10.2 µg/mL (≈ 28.4 µM)
MIC [2]: 0.4 µM (≈ 0.144 µg/mL)
MAC [3]: 8 µM

C[C@@H]1Oc2nc([N+](=O)[O-])cn2C[C@@H]1OCc1ccc(OC(F)(F)F)cc1
solubility [1]: 9.89 µg/mL (≈ 26.5 µM)
MIC [2]: 0.2 µM (≈ 0.0747 µg/mL)
MAC [3]: 16 µM
